Measured values published in PubChem BioAssay AID588731 (Vanderbilt Specialized Chemistry Center, 2011).
The source made the active and inactive calls.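 The calls were made as follows: active = compounds shifting agonist potency at least twofold either way, or pushing peak agonist response below 75% or above 125%; inactive = the rest.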

Molecular target: Metabotropic glutamate receptor 7 (Rattus norvegicus) (UniProt P35400)
Assay: rat mGlu7 allosteric modulation, L-AP4 curve shift, profiling panel, selectivity assay for mGlu5 PAM project, thallium flux, HEK/GIRK cells (AID 588731)
Conditions: L-AP4 CRC shift, at 10 µM; for Emax: measured here: L-AP4 max response with compound
How it was run: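 Assay system: HEK cells with GIRK channels expressing rat mGlu7 receptor / Also added: L-AP4 concentration-response curve / Incubation: dye load 45 min, 37 °C, agonist at 142 s / Read-out: agonist EC50 fold shift and %Emax / Dosing: single test compound concentration of 10 µM final / Technique: GIRK thallium flux fluorescence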

Chain of Metabotropic glutamate receptor 7 (Rattus norvegicus) (P35400 whole entry, looked up): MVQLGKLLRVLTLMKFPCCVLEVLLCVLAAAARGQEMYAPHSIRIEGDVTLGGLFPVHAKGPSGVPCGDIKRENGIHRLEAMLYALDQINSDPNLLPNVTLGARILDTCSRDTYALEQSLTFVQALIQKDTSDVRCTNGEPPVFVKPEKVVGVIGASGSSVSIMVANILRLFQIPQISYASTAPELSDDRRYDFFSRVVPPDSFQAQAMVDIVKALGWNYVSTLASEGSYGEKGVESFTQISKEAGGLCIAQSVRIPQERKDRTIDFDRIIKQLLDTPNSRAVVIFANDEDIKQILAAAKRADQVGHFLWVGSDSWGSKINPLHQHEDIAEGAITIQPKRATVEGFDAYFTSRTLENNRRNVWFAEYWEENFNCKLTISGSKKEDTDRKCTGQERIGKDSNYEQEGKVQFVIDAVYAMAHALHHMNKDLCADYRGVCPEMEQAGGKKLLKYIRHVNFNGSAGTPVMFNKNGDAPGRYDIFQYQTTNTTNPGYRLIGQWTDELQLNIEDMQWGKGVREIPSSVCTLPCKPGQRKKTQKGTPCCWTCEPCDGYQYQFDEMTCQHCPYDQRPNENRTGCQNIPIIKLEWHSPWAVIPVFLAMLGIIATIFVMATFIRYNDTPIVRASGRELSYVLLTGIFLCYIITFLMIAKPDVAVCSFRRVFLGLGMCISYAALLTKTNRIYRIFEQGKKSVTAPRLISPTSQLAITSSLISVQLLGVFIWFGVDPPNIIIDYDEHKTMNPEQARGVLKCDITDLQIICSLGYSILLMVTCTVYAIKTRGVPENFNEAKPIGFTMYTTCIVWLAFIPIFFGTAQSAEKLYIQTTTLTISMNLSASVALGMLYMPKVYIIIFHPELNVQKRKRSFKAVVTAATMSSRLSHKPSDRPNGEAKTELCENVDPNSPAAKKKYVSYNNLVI

SMILES	fold shift	Emax [%]
C[C@@H](NC(=O)c1ccc(C#Cc2cccc(F)c2)cn1)C(C)(C)O	1.04 (inactive)	92
CC1(NC(=O)c2ccc(C#Cc3cccc(F)c3)cn2)COC1	0.77 (inactive)	92.3
